We go through three molecules from PMC9499614 (ACS chemical biology, 2022).

Like-named read-outs stand apart in the source and are kept apart here.

Data set [1] concerns Sirt7-CLB. Description: NanoBit. The settings on record: H3K18-acetylated nucleosomes with ADPr. The format is binding. The essentials: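 Sirt7 was fused C-terminally to the NanoLuc large-bit fragment and purified natively. […] Buffer: 50 mM Tris pH 8.0, 250 µg/ml BSA. Incubated 20 min at RT. NanoGlow substrate added (50x final dilution), equilibrated 5 min at 37°C, luminescence read every 30 s for 15 min.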

In data set [2] the target is Sirt7-CLB (Sirt7 with the NanoLuc large bit fused to its C-terminus) (UniProt Q9NRC8). Briefly: split reporter.
Data set [3] concerns the target T1, Sirt7 (Homo sapiens, UniProt Q9NRC8).
T1 sequence (Q9NRC8 1-400): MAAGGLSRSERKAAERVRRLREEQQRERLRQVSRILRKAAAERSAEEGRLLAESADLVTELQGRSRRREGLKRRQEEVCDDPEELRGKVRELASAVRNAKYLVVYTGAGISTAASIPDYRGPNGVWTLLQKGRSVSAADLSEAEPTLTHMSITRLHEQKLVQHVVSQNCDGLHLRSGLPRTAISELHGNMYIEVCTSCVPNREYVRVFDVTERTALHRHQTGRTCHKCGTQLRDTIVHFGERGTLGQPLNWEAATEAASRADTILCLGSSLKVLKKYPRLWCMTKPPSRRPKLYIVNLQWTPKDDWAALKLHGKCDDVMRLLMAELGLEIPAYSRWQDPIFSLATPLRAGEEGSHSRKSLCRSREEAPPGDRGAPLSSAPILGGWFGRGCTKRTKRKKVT
It counts as biochemical. As to conditions: saturating H3K18-Deca peptide, variable NAD^+. The method, boiled down: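 NAD⁺ serially diluted (10-10000 µM) in 50 mM Tris pH 8.0. Mixed 1:1 with 500 µM (pre-mix) H3K18Ac-DNB or H3K18Deca-DNB peptide in 50 mM Tris pH 8.0, 20% DMSO, 1 mM DTT. Pre-incubated 10 min at 37°C. Started with Sirt7 complex carrying 2 µM nicotinamidase, run 30-60 min, quenched with 6% TFA. HPLC monitored at 400 nm; Michaelis-Menten fit.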

In data set [4] the test system is acidic patch regions of nucleosomes. Briefly: LANA-FAM nucleosome binding and competition with Sirt7. The settings on record: LANA-FAM pre-bound to nucleosomes, fluorescence anisotropy. Set-up: species or system human.
For data set [5], the target named is T2, apoSirt7 (Homo sapiens, UniProt Q9NRC8).
T2 sequence (Q9NRC8 1-400): T1 sequence (Q9NRC8 1-400)
Briefly: Michaelis-Menten kinetics with variable H3K18 acylated peptide, apoSirt7. The settings on record: uncomplexed Sirt7, H3K18Ac. It counts as biochemical. The essentials: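 Acylated H3K18 peptide serially diluted in 50 mM Tris pH 8.0 with 20% DMSO. 20 µL of Sirt7 solution was mixed with 20 µL of peptide at 37°C. Reactions were started with 10 µL of 10 mM NAD⁺ stock, run 5-60 min at 37°C and quenched with 6% TFA. Products were resolved by C18 HPLC. Product concentration = deacetylated/acetylated peak ratio × total substrate. Three independent experiments; Michaelis-Menten fit.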

In data set [6] the target is T1, Sirt7. The settings on record: cited from earlier work; for activity of recombinant apoSirt7 (in words): in vitro.

Regarding `Nc1ncnc2c1ncn2[C@@H]1O[C@H](COP(=O)(O)OP(=O)(O)OC[C@H]2OC(O)[C@H](O)[C@@H]2O)[C@@H](O)[C@H]1O` (stereo partly shown) [ADPr, ADP-ribose], in data set [1], the “reduction in Kd value on ADPr addition” value was determined as 2.5 fold.
Molecule “H3K18-acetylated small bit nucleosomes (SMB-AcNucs) (from UniProt P0C0S8 1-130; P68431 1-136; P62805 1-103) (complex)” gave a Kd in data set [2] of 3.75 nM. That is a single-digit nanomolar value.
For the molecule “Sirt7: 400 amino acid protein within the Class III deacetylase family; recombinant, E. coli”, in data set [3] (read-out: KM^NAD, 50 mM Tris pH 8.0, 37°C, 30-60 min, HPLC), the Km was found to be 680 ± 80 µM. In addition, in data set [3], the kcat/KM is listed as 32±4.1 M^−1x s^−1. In addition, in data set [3] (50 mM Tris pH 8.0, 37°C, 30-60 min, HPLC), the kcat stood at 0.022 ± 0.001 s⁻¹. The “displacement of LANA-FAM from nucleosomes (in words)” value in data set [4] is “Competitive displacement of LANA-FAM peptide from the pre-formed LANA-nucleosomal complex”. Further, in data set [5], the “H3K18 deacetylation activity (in words)” value is “very low, but readily measurable H3K18 deacetylation activity”. Further, the “activity of recombinant apoSirt7 (in words)” value in data set [6] (no reference number at the word, ref [19],[28] in sentence) was “completely inactive”; in data set [6] (ref [19]), “completely inactive”. For the same molecule, the “activity of apoSirt7 (in words)” value in data set [6] (ref [19],[40]) is “inactive”.
